Laboratory results from ChEMBL document CHEMBL1154975, “Selective inducible microsomal prostaglandin E(2) synthase-1 (mPGES-1) inhibitors derived from an oxicam template” (Bioorg Med Chem Lett, 2010).

Biological target: T1, Prostaglandin E synthase (Homo sapiens, UniProt O14684)
T1 sequence (O14684 whole entry): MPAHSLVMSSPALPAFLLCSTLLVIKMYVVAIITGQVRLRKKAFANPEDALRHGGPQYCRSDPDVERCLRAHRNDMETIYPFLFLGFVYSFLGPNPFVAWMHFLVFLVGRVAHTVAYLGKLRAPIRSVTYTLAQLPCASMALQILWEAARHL
Experiment: Inhibition of human mPGES1 assessed as PGE2 level after 41 sec by ELISA
In short: (§1)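 Enzyme in 100 mM potassium phosphate pH 6.2 with 2.5 mM glutathione, compound added in DMSO. Reaction started with PGH2 (final 2 µM), stopped with 2.5 mM FeCl2, diluted 120-fold into ELISA buffer. PGE2 by ELISA against a standard curve. % control set between reference-inhibited and enzyme-only controls; IC50 by 4-parameter log fit of duplicate data.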
For `O=C(Nc1ccc(-c2ccc(Cl)c(Cl)c2)cc1)C1NS(=O)(=O)c2ccccc2C1O` (configuration not stated), the IC50 was 0.19 µM. Compound `Cc1ccc(-c2ccc(NC(=O)C3=C(O)c4ccccc4S(=O)(=O)N3)cc2)cc1` has an IC50 of less than 0.07 µM. Compound `O=C(Nc1ccc(-c2ccc(Cl)c(Cl)c2)cn1)C1=C(O)c2ccccc2S(=O)(=O)N1` has an IC50 of 65.6 µM. Compound `O=C(Nc1ccc(-c2cccc(Cl)c2)cc1)C1=C(O)c2ccccc2S(=O)(=O)N1` has an IC50 of 0.86 µM. With `O=C(Nc1ccc(-c2ccc(Cl)cc2)cc1)C1=C(O)c2ccccc2S(=O)(=O)N1` the IC50 was 0.29 µM. For `O=C(Nc1ccc(C(=O)c2ccc(Cl)cc2)c(Cl)c1)C1=C(O)c2ccccc2S(=O)(=O)N1`, the IC50 was 0.11 µM. `N#Cc1ccc(-c2ccc(NC(=O)C3=C(O)c4ccccc4S(=O)(=O)N3)cc2)cc1` gave an IC50 of 3.96 µM. Compound `O=C(Nc1ccc(-c2ccc(Cl)nc2)cc1)C1=C(O)c2ccccc2S(=O)(=O)N1` has an IC50 of 12.7 µM. Compound `O=C(Nc1ccc(CCc2ccc(Cl)c(Cl)c2)cc1)C1=C(O)c2ccccc2S(=O)(=O)N1` has an IC50 of 0.11 µM. In the case of `O=C(CNS(=O)(=O)c1ccccc1CO)Nc1ccc(-c2ccc(Cl)c(Cl)c2)cc1`, the IC50 is reported as 29.6 µM. In the case of `O=C(Nc1ccc(-c2cccc(Cl)c2Cl)cc1)C1=C(O)c2ccccc2S(=O)(=O)N1`, the IC50 is reported as 0.038 µM. `O=C(Nc1ccc(Oc2ccc(Cl)cc2)cc1)C1=C(O)c2ccccc2S(=O)(=O)N1` showed an IC50 of 0.53 µM. In the case of `O=C(Nc1cccc(C(=O)c2ccc(Cl)cc2)c1)C1=C(O)c2ccccc2S(=O)(=O)N1`, the IC50 is reported as 3.91 µM. In the case of `Cc1cccc(-c2ccc(NC(=O)C3=C(O)c4ccccc4S(=O)(=O)N3)cc2)c1C`, the IC50 is reported as 1 µM.

Tested on: not listed separately
Experiment: Inhibition of rat mPGES1
With `CC(C)c1ccc2c(c1)c(SC(C)(C)C)c(CC(C)(C)C(=O)O)n2Cc1ccc(Cl)cc1` the IC50 was 3.2 µM.

Biological target: T1, Prostaglandin E synthase
Experiment: Inhibition of mPGES1
In short: as §1
In the case of `Fc1cccc(Cl)c1-c1nc(-c2ccc(C#Cc3ccc(C(F)(F)F)cc3)nc2)c(Br)[nH]1`, the IC50 is reported as 0.0008 µM.

Biological target: T1, Prostaglandin E synthase
Experiment: Inhibition of human mPGES1 in IL1-beta treated human FF cells assessed as blockade of PGH2 to PGE2 conversion after 50 mins by ELISA
Type: cell-based
In short: (§2)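 Human fetal fibroblasts in DMEM/15% FBS at 37 °C, 5% CO2; after 20–24 h, stimulated 20–24 h with 1 ng/mL IL-1β, washed, compound 50 min in serum-free DMEM, then 10 µM arachidonic acid 10 min. PGE2 by ELISA. For PGF2α, SnCl2 added after compound for 10 min before arachidonic acid. IC50 from duplicate data.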
`O=C(Nc1ccc(-c2ccc(Cl)c(Cl)c2)cc1)C1NS(=O)(=O)c2ccccc2C1O` (configuration not stated) showed an IC50 of 0.67 µM. With `Cc1ccc(-c2ccc(NC(=O)C3=C(O)c4ccccc4S(=O)(=O)N3)cc2)cc1` the IC50 was 2.24 µM. For `O=C(Nc1ccc(-c2cccc(Cl)c2)cc1)C1=C(O)c2ccccc2S(=O)(=O)N1`, the IC50 was 3.44 µM. Work on `O=C(Nc1ccc(-c2ccc(Cl)cc2)cc1)C1=C(O)c2ccccc2S(=O)(=O)N1` yielded an IC50 of 1.45 µM. Work on `O=C(Nc1ccc(C(=O)c2ccc(Cl)cc2)c(Cl)c1)C1=C(O)c2ccccc2S(=O)(=O)N1` yielded an IC50 of 1.14 µM. With `O=C(Nc1ccc(CCc2ccc(Cl)c(Cl)c2)cc1)C1=C(O)c2ccccc2S(=O)(=O)N1` the IC50 was 0.46 µM. For `O=C(Nc1ccc(-c2cccc(Cl)c2Cl)cc1)C1=C(O)c2ccccc2S(=O)(=O)N1`, the IC50 was less than 0.92 µM. In the case of `O=C(Nc1ccc(Oc2ccc(Cl)cc2)cc1)C1=C(O)c2ccccc2S(=O)(=O)N1`, the IC50 is reported as 6.73 µM. `O=C(Nc1cccc(C(=O)c2ccc(Cl)cc2)c1)C1=C(O)c2ccccc2S(=O)(=O)N1` gave an IC50 of 2.16 µM. Work on `Cc1cccc(-c2ccc(NC(=O)C3=C(O)c4ccccc4S(=O)(=O)N3)cc2)c1C` yielded an IC50 of 6.59 µM.

Biological target: T2, Prostaglandin G/H synthase 2 (Homo sapiens, UniProt P35354)
T2 sequence (P35354 whole entry): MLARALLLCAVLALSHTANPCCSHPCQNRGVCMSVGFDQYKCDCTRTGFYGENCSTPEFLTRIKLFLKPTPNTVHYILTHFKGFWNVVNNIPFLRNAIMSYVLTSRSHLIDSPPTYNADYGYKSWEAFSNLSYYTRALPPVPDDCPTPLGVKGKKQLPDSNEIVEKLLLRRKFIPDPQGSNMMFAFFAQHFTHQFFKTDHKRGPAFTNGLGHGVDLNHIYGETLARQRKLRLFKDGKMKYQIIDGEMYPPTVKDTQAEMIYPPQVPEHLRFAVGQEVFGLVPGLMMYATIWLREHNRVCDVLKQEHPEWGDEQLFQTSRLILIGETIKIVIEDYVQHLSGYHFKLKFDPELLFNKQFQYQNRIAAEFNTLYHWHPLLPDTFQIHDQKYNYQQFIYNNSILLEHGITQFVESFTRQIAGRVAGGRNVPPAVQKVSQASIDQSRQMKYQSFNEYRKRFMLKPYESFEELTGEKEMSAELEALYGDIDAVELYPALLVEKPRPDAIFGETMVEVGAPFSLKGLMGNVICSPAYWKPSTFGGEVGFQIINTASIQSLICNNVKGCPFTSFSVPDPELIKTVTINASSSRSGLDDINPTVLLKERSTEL
Experiment: Inhibition of human COX2 in IL1-beta treated human FF cells assessed as blockade of SnCl2-mediated PGH2 to PGF2alpha conversion after 50 mins by ELISA
Type: cell-based
In short: as §2
For `O=C(Nc1ccc(-c2ccc(Cl)c(Cl)c2)cc1)C1NS(=O)(=O)c2ccccc2C1O` (configuration not stated), the IC50 was greater than 100 µM. `Cc1ccc(-c2ccc(NC(=O)C3=C(O)c4ccccc4S(=O)(=O)N3)cc2)cc1` gave an IC50 greater than 100 µM. Work on `O=C(Nc1ccc(-c2cccc(Cl)c2)cc1)C1=C(O)c2ccccc2S(=O)(=O)N1` yielded an IC50 of 74.7 µM. In the case of `O=C(Nc1ccc(-c2ccc(Cl)cc2)cc1)C1=C(O)c2ccccc2S(=O)(=O)N1`, the IC50 is reported as 33.7 µM. Compound `O=C(Nc1ccc(C(=O)c2ccc(Cl)cc2)c(Cl)c1)C1=C(O)c2ccccc2S(=O)(=O)N1` has an IC50 of 95.6 µM. In the case of `O=C(Nc1ccc(CCc2ccc(Cl)c(Cl)c2)cc1)C1=C(O)c2ccccc2S(=O)(=O)N1`, the IC50 is reported as greater than 68 µM. In the case of `O=C(Nc1ccc(-c2cccc(Cl)c2Cl)cc1)C1=C(O)c2ccccc2S(=O)(=O)N1`, the IC50 is reported as 44.4 µM. `O=C(Nc1ccc(Oc2ccc(Cl)cc2)cc1)C1=C(O)c2ccccc2S(=O)(=O)N1` gave an IC50 of 70 µM. Work on `O=C(Nc1cccc(C(=O)c2ccc(Cl)cc2)c1)C1=C(O)c2ccccc2S(=O)(=O)N1` yielded an IC50 of 95.3 µM. With `Cc1cccc(-c2ccc(NC(=O)C3=C(O)c4ccccc4S(=O)(=O)N3)cc2)c1C` the IC50 was 94.7 µM.

Biological target: T3, Prostaglandin G/H synthase 1 (Homo sapiens, UniProt P23219)
T3 sequence (P23219 whole entry): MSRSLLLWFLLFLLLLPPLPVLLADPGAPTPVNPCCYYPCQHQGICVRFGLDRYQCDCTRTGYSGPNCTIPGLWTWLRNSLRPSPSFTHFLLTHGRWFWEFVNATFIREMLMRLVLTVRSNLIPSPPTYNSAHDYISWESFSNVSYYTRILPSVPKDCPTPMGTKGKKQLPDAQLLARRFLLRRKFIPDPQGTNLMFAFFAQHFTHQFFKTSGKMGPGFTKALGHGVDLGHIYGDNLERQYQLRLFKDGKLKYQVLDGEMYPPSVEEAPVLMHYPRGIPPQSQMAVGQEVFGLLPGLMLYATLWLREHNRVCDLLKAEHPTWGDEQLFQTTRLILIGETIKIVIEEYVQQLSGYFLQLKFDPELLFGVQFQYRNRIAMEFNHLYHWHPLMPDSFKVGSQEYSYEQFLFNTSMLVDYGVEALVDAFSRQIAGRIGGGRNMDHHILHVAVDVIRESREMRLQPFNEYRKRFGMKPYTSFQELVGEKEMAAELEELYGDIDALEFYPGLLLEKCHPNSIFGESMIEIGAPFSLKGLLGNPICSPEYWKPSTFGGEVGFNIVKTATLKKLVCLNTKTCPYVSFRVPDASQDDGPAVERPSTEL
Experiment: Inhibition of COX1
With `O=C(Nc1ccc(CCc2ccc(Cl)c(Cl)c2)cc1)C1=C(O)c2ccccc2S(=O)(=O)N1` the INH was greater than 50 µM.

Biological target: T4, Prostaglandin G/H synthase 2 (Homo sapiens) (UniProt P35354)
T4 sequence (whole entry): T2 sequence (P35354 whole entry)
Experiment: Inhibition of COX2
`O=C(Nc1ccc(CCc2ccc(Cl)c(Cl)c2)cc1)C1=C(O)c2ccccc2S(=O)(=O)N1` showed an INH greater than 50 µM.

Biological target: T3, Prostaglandin G/H synthase 1
Experiment: Inhibition of human recombinant COX1
In the case of `O=C(Nc1ccc(-c2ccc(Cl)c(Cl)c2)cc1)C1NS(=O)(=O)c2ccccc2C1O` (configuration not stated), the IC50 is reported as greater than 50 µM. For `O=C(Nc1ccc(CCc2ccc(Cl)c(Cl)c2)cc1)C1=C(O)c2ccccc2S(=O)(=O)N1`, the IC50 was 489 µM.

Biological target: T2, Prostaglandin G/H synthase 2
Experiment: Inhibition of human recombinant COX2
With `O=C(Nc1ccc(-c2ccc(Cl)c(Cl)c2)cc1)C1NS(=O)(=O)c2ccccc2C1O` (configuration not stated) the IC50 was greater than 50 µM. For `O=C(Nc1ccc(CCc2ccc(Cl)c(Cl)c2)cc1)C1=C(O)c2ccccc2S(=O)(=O)N1`, the IC50 was 467 µM.
